Assays:
[1] = tested on: U2OS; test: Multiplex assay against U2OS; type: toxicity, cell-based; conditions: human
Method in brief: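 Phenotypes for tubulin, mitochondrial mass and membrane permeability are expressed as per cents of healthy-nucleus cells. Cells were stained live at seeding with Hoechst33342, BioTracker Green Microtubule Cytoskeleton Dye, MitoTracker Red and Annexin V Alexa Fluor 680, then imaged after compound addition on a CQ1 microscope at 37°C and 5% CO2. Machine-learning gating in CellPathfinder separated Hoechst high-intensity objects from normal cells, divided normal cells by nuclear state (healthy, pyknosed, fragmented) and divided pyknosed cells into mitotic or apoptotic.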

[2] = tested on: Fibroblast; test: Incucyte cell viability with human fibroblast; type: toxicity, cell-based; conditions: 10 µM, compound concentration 10 uM; note: filed as whole numbers so only -1 and 0 and 1 occur
[3] = 12 h, 1 µM, compound concentration 1 uM, replicate 1
[4] = 12 h, 1 µM, compound concentration 1 uM, replicate 2
[5] = 12 h, 10 µM, compound concentration 10 uM, replicate 1
[6] = 12 h, 10 µM, compound concentration 10 uM, replicate 2
[7] = 24 h, 1 µM, compound concentration 1 uM, replicate 1
[8] = 24 h, 1 µM, compound concentration 1 uM, replicate 2
[9] = 24 h, 10 µM, compound concentration 10 uM, replicate 1
[10] = 24 h, 10 µM, compound concentration 10 uM, replicate 2

## Cl.Cn1c2c(c3ccc(Cl)c(Cl)c31)C(C#N)C1(CCNCC1)NC2=O (stereo unspecified)
[1]; [3]
  Population Apoptotic (%): 30%
  Population Fragmented Nuclei (%): 2%
  Population Healthy Nuclei (%): 90%
  Population Hoechst High Intensity Objects (%): 1%
  Population Mitochondria Different-Phenotype (%): 14%
  Population Mitotic Cells (%): 69%
  Population Normal (%): 98%
  Population Pyknosed Nuclei (%): 7%
  Population Tubulin-Different-Phenotype (%): 19%
  Total Cell Count: 137
[1]; [4]
  Population Apoptotic (%): 0%
  Population Fragmented Nuclei (%): 4%
  Population Healthy Nuclei (%): 94%
  Population Hoechst High Intensity Objects (%): 13%
  Population Membrane Permeable-Phenotype (%): 9%
  Population Mitochondria Different-Phenotype (%): 36%
  Population Mitotic Cells (%): 100%
  Population Normal (%): 86%
  Population Pyknosed Nuclei (%): 0%
  Population Tubulin-Different-Phenotype (%): 38%
  Total Cell Count: 159
[1]; [5]
  Population Apoptotic (%): 56%
  Population Fragmented Nuclei (%): 20%
  Population Healthy Nuclei (%): 20%
  Population Hoechst High Intensity Objects (%): 3%
  Population Membrane Permeable-Phenotype (%): 53%
  Population Mitochondria Different-Phenotype (%): 80%
  Population Mitotic Cells (%): 43%
  Population Normal (%): 96%
  Population Pyknosed Nuclei (%): 58%
  Population Tubulin-Different-Phenotype (%): 96%
  Total Cell Count: 183
[1]; [6]
  Population Apoptotic (%): 61%
  Population Fragmented Nuclei (%): 22%
  Population Healthy Nuclei (%): 27%
  Population Hoechst High Intensity Objects (%): 24%
  Population Membrane Permeable-Phenotype (%): 36%
  Population Mitochondria Different-Phenotype (%): 90%
  Population Mitotic Cells (%): 38%
  Population Normal (%): 75%
  Population Pyknosed Nuclei (%): 49%
  Population Tubulin-Different-Phenotype (%): 95%
  Total Cell Count: 123
[1]; [7]
  Population Apoptotic (%): 40%
  Population Fragmented Nuclei (%): 4%
  Population Healthy Nuclei (%): 88%
  Population Hoechst High Intensity Objects (%): 1%
  Population Membrane Permeable-Phenotype (%): 5%
  Population Mitochondria Different-Phenotype (%): 13%
  Population Mitotic Cells (%): 60%
  Population Normal (%): 98%
  Population Pyknosed Nuclei (%): 6%
  Population Tubulin-Different-Phenotype (%): 26%
  Total Cell Count: 129
[1]; [8]
  Population Apoptotic (%): 75%
  Population Fragmented Nuclei (%): 3%
  Population Healthy Nuclei (%): 93%
  Population Hoechst High Intensity Objects (%): 10%
  Population Membrane Permeable-Phenotype (%): 8%
  Population Mitochondria Different-Phenotype (%): 29%
  Population Mitotic Cells (%): 25%
  Population Normal (%): 89%
  Population Pyknosed Nuclei (%): 2%
  Population Tubulin-Different-Phenotype (%): 31%
  Total Cell Count: 157
[1]; [9]
  Population Apoptotic (%): 85%
  Population Fragmented Nuclei (%): 37%
  Population Healthy Nuclei (%): 10%
  Population Hoechst High Intensity Objects (%): 16%
  Population Membrane Permeable-Phenotype (%): 92%
  Population Mitochondria Different-Phenotype (%): 100%
  Population Mitotic Cells (%): 14%
  Population Normal (%): 83%
  Population Pyknosed Nuclei (%): 52%
  Population Tubulin-Different-Phenotype (%): 92%
  Total Cell Count: 231
[1]; [10]
  Population Apoptotic (%): 76%
  Population Fragmented Nuclei (%): 33%
  Population Healthy Nuclei (%): 17%
  Population Hoechst High Intensity Objects (%): 30%
  Population Membrane Permeable-Phenotype (%): 75%
  Population Mitochondria Different-Phenotype (%): 91%
  Population Mitotic Cells (%): 23%
  Population Normal (%): 69%
  Population Pyknosed Nuclei (%): 49%
  Population Tubulin-Different-Phenotype (%): 91%
  Total Cell Count: 164
[2]; 6 h, replicate number 1, timepoint 6 hours
  Growth Rate: 0
[2]; 12 h, replicate number 1, timepoint 12 hours
  Growth Rate: 0
[2]; 18 h, replicate number 1, timepoint 18 hours
  Growth Rate: 0
[2]; 24 h, replicate number 1, timepoint 24 hours
  Growth Rate: 0

Source: ChEMBL document CHEMBL4689842, “EUbOPEN Chemogenomics Library wave 1” (2021)
